ChEMBL document CHEMBL1255487, “Preclinical evaluation of the antifolate QN254, 5-chloro- N'6'-(2,5-dimethoxy-benzyl)-quinazoline-2,4,6-triamine, as an antimalarial drug candidate” (Antimicrob Agents Chemother, 2010)
Calls of active or inactive are those of the source. No cut-off for these calls is given here.

Columns and labels:
Plasmodium berghei [1] = test: Antimalarial activity against Plasmodium berghei ANKA infected in NMRI mice (Mus musculus) assessed as reduction in parasitemia at 3 times 60 mg/kg, perorally measured on day 3 postinfection; type: functional; parameters: scale not given: the % may be the effect or the level left; settings: route oral
In short: (§1)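 P. berghei ANKA given intravenously to groups of 5 female NMRI mice (20–22 g): 0.2 ml of 1 × 10^8 parasitized erythrocytes/ml from a donor mouse. Oral dosing in 0.5% carboxymethyl cellulose. Parasitemia counted by microscopy. Activity is the control-minus-treated parasitemia difference, expressed as percent of untreated controls.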

Plasmodium berghei [2] = test: Antimalarial activity against Plasmodium berghei ANKA infected in NMRI mice (Mus musculus) assessed as reduction in parasitemia at 3 times 100 mg/kg, perorally measured on day 3 postinfection; type: functional; parameters: scale not given: the % may be the effect or the level left; settings: route oral; in short: as §1
Plasmodium berghei [3] = test: Antimalarial activity against Plasmodium berghei ANKA infected in NMRI mice (Mus musculus) assessed as survival rate at 10 mg/kg, perorally administered as single dose; type: functional; settings: route oral
In short: (§2)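 Infection: 5 female NMRI mice (20–22 g) per group, inoculated intravenously with 0.2 ml of donor blood at 1 × 10^8 parasitized erythrocytes/ml. Oral administration in 0.5% carboxymethyl cellulose. Survival time recorded up to 30 days after infection and averaged per group.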

Plasmodium berghei [4] = test: Antimalarial activity against Plasmodium berghei ANKA infected in NMRI mice (Mus musculus) assessed as survival rate at 15 mg/kg, perorally administered as single dose; type: functional; settings: route oral; in short: as §2
Plasmodium berghei [5] = test: Antimalarial activity against Plasmodium berghei ANKA infected in NMRI mice (Mus musculus) assessed as survival rate at 60 mg/kg, perorally administered as single dose; type: functional; settings: route oral; in short: as §2
Plasmodium berghei [6] = test: Antimalarial activity against Plasmodium berghei ANKA infected in NMRI mice (Mus musculus) assessed as mean survival time at 3 times 30 mg/kg, perorally; type: functional; settings: route oral; in short: as §2
Plasmodium berghei [7] = test: Antimalarial activity against Plasmodium berghei ANKA infected in NMRI mice (Mus musculus) assessed as mean survival time at 3 times 60 mg/kg, perorally; type: functional, organism-based; parameters: dose 60 mg/kg
Plasmodium berghei [8] = test: Antimalarial activity against Plasmodium berghei ANKA infected in NMRI mice (Mus musculus) assessed as cure rate at 15 mg/kg, perorally administered as single dose measured on day 3 postinfection; type: functional; settings: route oral
In short: (§3)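 Female NMRI mice (20–22 g), 5 per group, infected intravenously with 0.2 ml of 1 × 10^8 parasitized erythrocytes/ml from a fresh donor mouse. Compound suspended in 0.5% carboxymethyl cellulose and given orally. Survival followed to day 30 post-infection; an animal was scored cured if it survived to day 30 without parasites.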

Plasmodium berghei [9] = test: Antimalarial activity against Plasmodium berghei ANKA infected in NMRI mice (Mus musculus) assessed as cure rate at 60 mg/kg, perorally administered as single dose […]; type: functional; settings: route oral; in short: as §3
Plasmodium berghei [10] = test: Antimalarial activity against Plasmodium berghei ANKA infected in NMRI mice (Mus musculus) assessed as cure rate at 3 times 60 mg/kg, perorally measured on day 3 postinfection; type: functional; settings: route oral; in short: as §3
Plasmodium berghei [11] = test: Antimalarial activity against Plasmodium berghei ANKA infected in NMRI mice (Mus musculus) assessed as cure rate at 3 times 100 mg/kg, perorally measured on […]; type: functional; settings: route oral; in short: as §3
Mus musculus [12] = test: Toxicity in NMRI mice (Mus musculus) infected with Plasmodium berghei ANKA at 60 mg/kg, perorally administered as single dose measured up to 30 days postinfection; type: organism-based; parameters: dose 60 mg/kg, route oral; settings: in vivo, po, 720 h
Mus musculus [13] = test: Toxicity in NMRI mice (Mus musculus) infected with Plasmodium berghei ANKA at 100 mg/kg, perorally administered as single dose measured up to 30 days postinfection; type: organism-based; parameters: dose 100 mg/kg, route oral; settings: in vivo, po, 720 h
Mus musculus [14] = test: Toxicity in NMRI mice (Mus musculus) infected with Plasmodium berghei ANKA at 3 times 100 mg/kg, perorally measured up to 30 days postinfection; type: organism-based; parameters: dose 100 mg/kg, route oral; settings: in vivo, po, 720 h
Dihydrofolate reductase = biological target: T1, Dihydrofolate reductase (Homo sapiens, UniProt P00374); test: Binding affinity to human recombinant DHFR expressed in Escherichia coli BL21(DE3) by competitive binding assay
T1 sequence (P00374 whole entry): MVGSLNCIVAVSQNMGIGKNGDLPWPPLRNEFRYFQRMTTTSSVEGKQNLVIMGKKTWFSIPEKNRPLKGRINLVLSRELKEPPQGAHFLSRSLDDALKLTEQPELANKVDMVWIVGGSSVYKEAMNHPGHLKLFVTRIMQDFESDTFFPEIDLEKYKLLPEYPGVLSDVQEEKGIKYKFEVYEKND

Rattus norvegicus [15] = test: Toxicity in Wistar rat assessed as occurrence of inflammatory changes in gastric tract at => 50 mg/kg, po after 2 weeks; type: organism-based, Stomach; parameters: dose 50 mg/kg, route oral; settings: in vivo, 336 h
In short: (§4)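 Male Wistar rats, about 10 weeks old (254–292 g), 5 per group, gavaged daily with 50, 150 or 500 mg/kg/day. Vehicle was 10% of 1% aqueous Solutol HS15 plus 90% of 0.5% aqueous methylcellulose; exploratory 2-week design. Clinical observations, body weight, food intake, hematology, clinical chemistry and gross pathology recorded. Histopathology covered gross lesions and selected organs in the control and low-dose groups.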

Rattus norvegicus [16] = test: Toxicity in Wistar rat assessed as occurrence of bone marrow degeneration at => 50 mg/kg, po after 2 weeks; type: organism-based; parameters: dose 50 mg/kg, route oral; settings: in vivo, 336 h; in short: as §4
[17] = Cmax in CD-1 mouse at 25 mg/kg, po; type: ADME, organism-based; parameters: dose 25 mg/kg, route oral; settings: in vivo
In short: (§5)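 Mice dosed with 25 mg/kg p.o. as a 2.5 mg/ml suspension in 0.5% CMC, or with 5 mg/kg i.v. at 1 mg/ml in 10% NMP, 30% PEG 400 and 60% of 10% vitamin E-TPGS. Blood sampled at several time points. Plasma extracted with acidified acetonitrile (8:1) and quantified by LC-MS, LLOQ 12 ng/ml.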

[18] = Cmax in Wistar rat at 25 mg/kg, po; type: ADME, organism-based; parameters: dose 25 mg/kg, route oral; settings: in vivo
In short: (§6)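 Rats dosed with 25 mg/kg p.o. as a 2.5 mg/ml suspension in 0.5% CMC, or with 5 mg/kg i.v. at 1 mg/ml in 10% NMP, 30% PEG 400 and 60% of 10% vitamin E-TPGS. Plasma sampled over time, extracted with acidified acetonitrile (8:1) and quantified by LC-MS, LLOQ 12 ng/ml.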

[19] = Tmax in CD-1 mouse at 25 mg/kg, po; type: ADME, organism-based; parameters: dose 25 mg/kg, route oral; settings: in vivo; in short: as §5
[20] = Tmax in Wistar rat at 25 mg/kg, po; type: ADME, organism-based; parameters: dose 25 mg/kg, route oral; settings: in vivo; in short: as §6
[21] = Half life in CD-1 mouse at 25 mg/kg, po; type: ADME, organism-based; parameters: dose 25 mg/kg, route oral; settings: in vivo; in short: as §5
[22] = Clearance in CD-1 mouse at 5 mg/kg, iv; type: ADME, organism-based; parameters: dose 5 mg/kg, route intravenous; settings: in vivo; in short: as §5
[23] = Clearance in Wistar rat at 5 mg/kg, iv; type: ADME, organism-based; parameters: dose 5 mg/kg, route intravenous; settings: in vivo; in short: as §6
Plasmodium berghei [24] = test: Antimalarial activity against Plasmodium berghei ANKA infected in NMRI mice (Mus musculus) assessed as reduction in parasitemia at 10 mg/kg, perorally administered as single dose measured on day 3 postinfection; type: functional; parameters: scale not given: the % may be the effect or the level left; settings: route oral; in short: as §1
Plasmodium berghei [25] = test: Antimalarial activity against Plasmodium berghei ANKA infected in NMRI mice (Mus musculus) assessed as reduction in parasitemia at 60 mg/kg, perorally administered as single dose measured on day 3 postinfection; type: functional; parameters: scale not given: the % may be the effect or the level left; settings: route oral; in short: as §1
Plasmodium berghei [26] = test: Antimalarial activity against Plasmodium berghei ANKA infected in NMRI mice (Mus musculus) assessed as reduction in parasitemia at 100 mg/kg, perorally administered as single dose measured on day 3 postinfection; type: functional; parameters: scale not given: the % may be the effect or the level left; settings: route oral; in short: as §1

In the case of COc1ccc(OC)c(CNc2ccc3nc(N)nc(N)c3c2Cl)c1, the Activity (Plasmodium berghei [1]) is reported as over 99.99%, the Activity (Plasmodium berghei [2]) is reported as over 99.99% and the Survival (Plasmodium berghei [3]) is reported as 6 days. The Survival (Plasmodium berghei [4]) was 6 days, the Survival (Plasmodium berghei [5]) was 12 days and the Survival (Plasmodium berghei [6]) was 28.4 days. The Activity (Plasmodium berghei [7]) was “inactive”, the Activity (Plasmodium berghei [8]) was 0% and the Activity (Plasmodium berghei [9]) was 0%. It also gave an Activity (Plasmodium berghei [10]) of 60%, an Activity (Plasmodium berghei [11]) of 20% and an Activity (Mus musculus [12]) of 0%. For the same compound, the Activity (Mus musculus [13]) was 0%, the Activity (Mus musculus [14]) was 80% and the Ki (Dihydrofolate reductase) was 10.2 nM. The Activity (Rattus norvegicus [15]) was “Toxic”, the Activity (Rattus norvegicus [16]) was “Toxic” and the Cmax [17] was 5.1 µM. For the same compound, the Cmax [18] was 2.8 µM, the Tmax [19] was 4 h and the Tmax [20] was 4 h. The half-life [21] was 4.84 h, the clearance [22] was 51.1 mL/min/kg and the clearance [23] was 17 mL/min/kg. For the same compound, the Activity (Plasmodium berghei [24]) was 59%, the Activity (Plasmodium berghei [25]) was over 99.99% and the Activity (Plasmodium berghei [26]) was over 99.99%.
